PGE2 EP2 inh: EP2 receptor (human) inhibition; 260,000 tested, 0.52% active; inhibition, % at 25 µM; C6 glioma cells expressing human EP2, cAMP TR-FRET; cells stimulated with saturating PGE2; AID 1422; P43116;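 active = percent inhibition above 40 after rounding to a whole number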;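 note: rat C6 glioma host cells with rolipram phosphodiesterase inhibitor present; the protocol text gives 20 µM as final concentration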
NPY-Y1 antag: NPY-Y1 (human) receptor antagonism. HEK293-CNG Y1 cells, membrane potential fluorescence; NPY at EC95, then isoproterenol. inhibition, % at 3.6 µM. AID 1040. P25929. 200,000 tested, 1% active;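 active = inhibition above the campaign mean inhibition of all tested compounds plus 3 SD, cut at about 20% in these data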;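 note: 0% = DMSO wells given NPY plus isoproterenol and 100% = isoproterenol alone without NPY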
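System: HEK293 cells with Y1 receptor plus CNG channel / Probe or stimulus: NPY 25 nM then isoproterenol 1 µM plus Ro 20-1724 25 µM / Compound: one concentration, 3.6 µM, in 0.4% DMSO / Schedule: compound incubation 1 h at room temperature, readout 45 min post-stimulation / Measured by: membrane potential fluorescence / Read-out: % inhibition of NPY effect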
NPY Y2 blocker: NPY-Y2 (human) receptor antagonism; P49146; NPY-Y2 expressing cells, antagonist mode; inhibition, % at 2.7 µM; 140,000 tested, 0.99% active; in the data active = inhibition above about 17%;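 note: 0% = vehicle with agonist challenge and 100% = reference antagonist with challenge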
Target sequence (P49146 whole entry, looked up): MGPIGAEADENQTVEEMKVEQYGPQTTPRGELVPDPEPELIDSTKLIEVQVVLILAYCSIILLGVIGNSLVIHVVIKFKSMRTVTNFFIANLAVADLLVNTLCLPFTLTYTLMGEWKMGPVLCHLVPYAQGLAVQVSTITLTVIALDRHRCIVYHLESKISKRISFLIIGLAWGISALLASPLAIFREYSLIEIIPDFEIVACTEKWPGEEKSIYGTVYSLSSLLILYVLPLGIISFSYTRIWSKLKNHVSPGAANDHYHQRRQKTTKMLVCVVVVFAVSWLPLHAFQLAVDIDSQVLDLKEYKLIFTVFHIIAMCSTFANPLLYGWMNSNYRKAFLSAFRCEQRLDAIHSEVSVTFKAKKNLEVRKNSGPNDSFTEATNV
NPY2 pot ag: potentiators or agonists of human neuropeptide Y receptor Y2 | P49146 | cells expressing NPY-Y2, potentiator/agonist read-out | activation, % at 3.6 µM | 220,000 tested, 0.45% active; in the data active = activation above about 27%;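 note: cells stimulated with NPY near EC25 plus isoproterenol at EC100; 0% = vehicle plus submaximal agonist and 100% = vehicle plus saturating agonist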
NPY1 pot ag: human NPY-Y1 potentiation or agonism, primary screen | NPY-Y1 expressing cells, potentiator/agonist activation | 220,000 tested, 0.37% active | activation, % at 3.6 µM | P25929; in the data active = activation above about 33%, passing the limit was not always enough;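 note: cells stimulated with NPY at EC10 then isoproterenol at EC100; 0% = low agonist plus stimulus and 100% = saturating agonist plus stimulus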
EP2 mod: modulates human prostaglandin E2 receptor EP2 signaling | P43116 | EP2-expressing cells, cAMP HTRF FRET, PGE2 co-stimulation | induction, % at 25 µM | 260,000 tested, 0.83% active;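 active = compounds whose cAMP rise, as percent of the full-agonist control response, exceeds 60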;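 note: rat C6 glioma line stably carrying human EP2 under a CMV promoter; the protocol text gives 20 µM as final concentration; 100% = response of wells given 1 µM PGE2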
EP2 cAMP induct: EP2 receptor cAMP induction, counter-screens negative | AID 1080 | calls only at 20 µM (by protocol) | shares compounds with EP2 mod | 1,300 tested, 47% active | C6 glioma EP2 cells, cAMP HTRF induction; plus low (about EC15) PGE2 agonist;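 active = cAMP induction above 50% in the main assay while under 30% in all four parallel counter assays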;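 note: rat C6 glioma cells stably expressing human EP2 receptor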
* = called active by the depositor; i = inactive; x = no result shown; + = active, no number; ! = not confirmed by another sample. This is a sample that favours compounds with a hit; in the whole collection about 2.8% have one here.

SMILES	PGE2 EP2 inh	NPY-Y1 antag	NPY Y2 blocker	NPY2 pot ag	NPY1 pot ag	EP2 mod	EP2 cAMP induct
Cn1c(=O)c2c(nc(CN3CCN(c4ccccc4)CC3)n2Cc2c(F)cccc2Cl)n(C)c1=O	2	-1	3	-2	-2	71*	i
CCOC(=O)c1c(C)c(C(=O)NC2CCCCCC2)c(C)n1C	7	-1	4	5	-6	13	x
O=C(CNCc1ccccc1Cl)Nc1ccccc1N1CCCCC1	2	-1	x	-7	-7	75*	+
COc1ccc(-n2ccnc2CN2CCCC(CO)(Cc3cccc(OC)c3)C2)cc1 (stereo not drawn)	5	7	x	-20	1	-31	x
CC1(C)C(C(=O)O)N2C(=O)C(NC(=O)C(C(=O)O)c3ccccc3)C2S1=O (stereo not drawn)	14	x	x	x	x	12	x
CCc1ccc(N(C(=O)c2snc(C(N)=O)c2N)C(CC)C(=O)NC2CCCC2)cc1 (stereo not drawn)	17	x	x	x	x	21	x
CCOC(=O)CSc1nnc2n(C3CCCCC3)c(=O)c3c4c(sc3n12)CCCC4	6	-1	3	-1	-18	66*	i
COC(=O)c1c(NC(=O)c2ccccc2N(C)S(=O)(=O)c2ccccc2)sc2c1CCCC2	0	0	12	5	6	54	i
CCOc1c(Cl)cc(C2C(C#N)=C(N)OC3=C2C(=O)CC(C)(C)C3)cc1Cl (stereo not drawn)	8	x	x	x	x	-70	x
O=C(Nc1ccccc1)N1CCSc2cc(Cl)ccc21	1	0	-1	-15	-9	17	x
Cc1ccc2cc(C#N)c(NCCCNC(=O)C34CC5CC(CC(C5)C3)C4)nc2c1C	5	x	x	x	x	-3	x
COc1cccc(NC(=O)C(c2ccccc2)N2CCCC2)c1 (stereo not drawn)	3	10	x	1	-21	-10	x
O=c1cc(N2CCCCC2)c(-c2ccccc2)nn1Cc1cccc(Cl)c1	7	2	-1	7	28	81*	+
COc1ccc(C2CC(c3cccs3)=NN2C(=O)c2ccc(Br)o2)cc1 (stereo not drawn)	9	2	5	-5	-10	51	i
CCCCCc1ccc(-c2ccc(=O)[nH]n2)cc1	x	-1	7	-11	-10	89*	i
CCCNC(=O)c1c(NC(=O)c2ccc(OC)c(OC)c2)sc2c1CCCC2	11	x	x	x	x	5	x
O=[N+]([O-])c1ccccc1N=Nc1c(O)[nH]c2ccc(S(=O)(=O)O)cc12	37	x	x	x	x	8	x
CCOc1ccc(-n2nc3c(=S)[nH]nc(C)c3c2C)cc1	21	3	3	15	10	66*	i
O=S(=O)(c1ccccc1Cl)N1CCC(n2nnc3cc(C(F)(F)F)ccc32)CC1	9	x	x	x	x	-28	x
c1ccc(C2=Nc3ccccc3NC(c3ccccc3)C2)cc1 (stereo not drawn)	1	4	5	-4	2	65*	+
CCOC(=O)n1c(=O)n(Cc2ccc(Cl)c(Cl)c2)c2ccccc21	9	2	4	-21	-40	77*	+
CCOC1(OCC)C(c2ccc(N)cc2)C(C#N)(C#N)C1(OCC)OCC (stereo not drawn)	7	6	0	-2	6	76*	+
CC1(C)C2CCC1(C)C(OC(=O)C[n+]1ccccc1)C2 (stereo not drawn)	8	x	x	-6	19	1	x
COc1ccc(NC(=O)CSc2nc3ccccc3cc2Cc2ccccc2)cc1	7	6	6	-17	-17	57	x
Cc1cccc(NC2=NC(=S)N(c3ccc(C(=O)O)cc3)C23CCCCC3)c1	x	1	2	-13	-28	97*	+
SMILES	PGE2 EP2 inh	NPY-Y1 antag	NPY Y2 blocker	NPY2 pot ag	NPY1 pot ag	EP2 mod	EP2 cAMP induct
Cc1ccc(C)n1-n1cnc2scc(-c3cccs3)c2c1=O	11	-1	3	-10	-8	65*	+
COc1ccc(-c2nc3ccccc3n2Cc2ccccc2)cc1	13	5	7	2	2	69*	+
CC(Cc1cccs1)NC(=O)C1CCN(Cc2ccccc2Cl)CC1 (stereo not drawn)	4	x	x	x	x	-94	x
COC(=O)c1c(NC(=O)CSc2nnc(-c3cccnc3)n2Cc2ccco2)sc(C)c1C	7	1	2	6	-8	55	i
Cc1cc2c(o1)c1cnn(CCC(N)=O)c(=O)c1n2C(C)C	x	x	x	x	x	-37	x
Cc1onc(-c2c(F)cccc2Cl)c1C(=O)OCn1nnc2ccccc2c1=O	7	2	2	-3	1	77*	i
O=C1C2C(c3ccccc3)C=CC(c3ccccc3)C2C(=O)N1c1ccncc1 (stereo not drawn)	1	11	5	-17	-24	65*	i
CCN(CC)CCN1C(=O)c2cccc3cc(N)cc(c23)C1=O	38	x	x	13	20	7	i
CCCCOc1ccccc1Cn1c(=O)oc2ccc(C)cc21	3	13	8	7	-14	79*	+
CC(=O)Oc1c2c(c3c(c1CC=C(C)C)O[C@]14C(=C[C@@H]5CC1C(C)(C)OC4(C/C=C(\C)C(=O)O)C5=O)C3=O)OC(C)(CCC=C(C)C)C=C2 (stereo partly drawn)	12	x	x	x	x	51	i
COc1ccccc1-c1nnc2sc(-c3cc4ccccc4o3)nn12	x	8	5	-3	-13	77*	+
CCC(=O)N(Cc1ccccc1)Cc1cc2cccc(C)c2n2nnnc12	11	x	x	x	x	9	x
CCN=C1S/C(=C\c2ccc(O)c(OCC)c2)C(=O)N1CC	8	1	3	-7	-19	81*	i
CCOC(=O)c1ccccc1NC(=O)CSc1ncc(C(=O)OCC)c(N)n1	3	11	8	17	-12	65*!	i
Cc1ccc2nc3sc(C(=O)Nc4nccs4)c(N)c3cc2c1	18	x	x	x	x	-75	x
CCc1ccc2[nH]c(=O)c(C(c3nnnn3CC3CCCO3)N3CCCc4ccccc43)cc2c1 (stereo not drawn)	3	-3	1	-10	-20	77*!	+
COc1ccc(Cl)cc1N1CC(C(=O)OCC(=O)c2ccccc2)CC1=O (stereo not drawn)	8	x	x	x	x	-96	x
S=c1[nH]nc(-c2ccc3ccccc3n2)n1Cc1ccccc1	7	10	11	1	-1	74*	i
COc1cc(C(=O)Oc2cccc(C=O)c2)cc(OC)c1OC	18	0	2	3	15	12	x
CCN1CCN(CCC2Oc3cc([N+](=O)[O-])ccc3NC2=O)CC1 (stereo not drawn)	4	-3	x	-6	-3	4	x
Cc1ccc(C(C)C)c(OCCn2c(=O)oc3ccccc32)c1	12	-2	0	-27	-14	61*	i
CCN1CCc2c(sc(NC(=O)CN3C(=O)c4ccccc4C3=O)c2C(N)=O)C1	1	2	x	-1	19	10	x

Compound activity (PubChem BioAssay)
